Measured values published in PMC7424737 (ACS Omega, 2020).
Converted amounts (≈) assume the structure as drawn.

Legend:
[1] = biological target: T1, TMV-coat protein (TMV-CP) (Tobacco mosaic virus, UniProt P69687); experiment: Microscale thermophoresis; type: binding
T1 sequence (P69687 2-159 limits assumed): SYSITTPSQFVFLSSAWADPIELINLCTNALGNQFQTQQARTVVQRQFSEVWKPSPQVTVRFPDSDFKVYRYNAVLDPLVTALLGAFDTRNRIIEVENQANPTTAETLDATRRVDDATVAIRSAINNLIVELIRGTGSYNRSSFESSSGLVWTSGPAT
Summary of the method: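 Test compound binding to TMV coat protein was measured by microscale thermophoresis to give a dissociation constant (Kd). Ningnanmycin and ribavirin served as positive controls. Each test was repeated three times.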

TMV [2] = experiment: Anti-TMV inactivation; type: in vivo; details: Tobacco mosaic virus, read-out: EC50 of inactivation effect activity
Summary of the method: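 TMV was mixed with test compound for 0.5 h. The mixture was rubbed onto the right half-leaf of tobacco plants, and the left half received the same virus dose alone. Lesions were counted 3–4 days later. Inhibition (%) was calculated from lesion numbers versus the blank-control half. Three repeats; ribavirin positive control.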

TMV [3] = experiment: Anti-TMV curative activity in vivo, half-leaf method; parameters: species or system tobacco mosaic virus; details: against TMV in vivo at 500 mg/L (500 μg/mL); average of three replicates ± SD
Summary of the method: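 Five-leaf-stage tobacco plants were dusted with emery and rub-inoculated with TMV. After 0.5 h the emery was rinsed off with water and the leaves left to dry. Test compound solution went on the left half-leaf and blank solution on the right. Lesions were counted per half 3–4 days later, and inhibition (%) was calculated from treated versus blank counts. Three repeats; ribavirin positive control.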

Kd [1]: 223 ± 66.2 µM
EC50 (TMV [2]): 138 ± 4.2 µg/mL (≈ 566 µM)
SMILES: NC(=O)c1ncn([C@@H]2O[C@H](CO)[C@@H](O)[C@H]2O)n1 [ribavirin]
curative effect activity (TMV [3]): 49.3 ± 7.5%
